Assay results as given in ChEMBL document CHEMBL3244197, “Mercaptoimidazolylpropionic acid hydrobromide. Inhibition of tadpole collagenase and related properties” (J Med Chem, 1978).
One block for each compound: values may come before it. Activity calls are given as the source filed them. The calls are words filed in the database; no cut-off is given here.

Key:
Rana catesbeiana = species on record: Rana catesbeiana; experiment: (§1) Inhibition of Rana catesbeiana tadpole collagenase using lathyritic rat skin collagen as substrate after 41 hrs by radial diffusion assay
Method in brief: (§2)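 Enzyme cultured from tadpole tail fin and back skin, purified by ammonium sulfate precipitation and Sephadex G-200, concentrated 20-fold by ultrafiltration at 4 °C. Gel: Tris-buffered pH 7.6, 1% agarose with 0.1% collagen, set 2 h at 20 °C, held ≥40 h at 4 °C. Wells (3.0 mm) received 15 µL enzyme ± inhibitor. Incubation 41 h at 28 °C, then 2 h at 37 °C. Lysis-zone diameter read as radial diffusion units; concentration for 50% inhibition taken.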

[1] = as §1; conditions: read-out: I50; method in brief: as §2
[2] = Half life of the compound in phosphate buffer with 200 ml/min oxygen flow assessed as oxidation at 0.28 mM by Ellman's method; type: physicochemical
Method in brief: (§3)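 35 mL sample, 0.1 M phosphate buffer pH 7.4, oxygen-saturated; water-vapour-saturated O2 bubbled through via gas dispersion tube at 20 °C. 200 µL aliquots withdrawn over time; remaining SH titre measured by quantitative Ellman determination; half-time in hours.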

[3] = Half life of the compound in phosphate buffer with 350 ml/min oxygen flow assessed as oxidation at 0.27 mM by Ellman's method; type: physicochemical; method in brief: as §3
[4] = Half life of the compound in phosphate buffer with 360 ml/min oxygen flow assessed as oxidation at 0.16 mM by Ellman's method; type: physicochemical; method in brief: as §3
[5] = Half life of the compound in phosphate buffer with 214 ml/min oxygen flow assessed as oxidation at 0.24 mM by Ellman's method; type: physicochemical; method in brief: as §3
Mus musculus [6] = experiment: Toxicity in Swiss-Wistar mouse assessed as body weight gain at 885 mg/kg, ip after 3 days (reference value: 20%); type: organism-based; set-up: dose 885 mg/kg, route intraperitoneal; conditions: in vivo, 72 h
[7] = Half life of the compound in phosphate buffer with 400 ml/min oxygen flow assessed as oxidation at 0.14 mM by Ellman's method; type: physicochemical; method in brief: as §3
Mus musculus [8] = experiment: Toxicity in Swiss-Wistar mouse assessed as body weight gain at 189 mg/kg, ip after 3 days (reference value: 20%); type: organism-based; set-up: dose 189 mg/kg, route intraperitoneal; conditions: in vivo, 72 h
Mus musculus [9] = experiment: Toxicity in Swiss-Wistar mouse assessed as body weight gain at 418 mg/kg, ip after 3 days (reference value: 20%); type: organism-based; set-up: dose 418 mg/kg, route intraperitoneal; conditions: in vivo, 72 h
[10] = Half life of the compound in phosphate buffer with 214 ml/min oxygen flow assessed as oxidation at 0.25 mM by Ellman's method; type: physicochemical; method in brief: as §3
Mus musculus [11] = experiment: Toxicity in Swiss-Wistar mouse assessed as change in health condition at 189 to 1980 mg/kg, ip after 7 days; type: organism-based; set-up: dose 189-1980 mg/kg, route intraperitoneal; conditions: in vivo, 168 h
Mus musculus [12] = experiment: Toxicity in Swiss-Wistar mouse assessed as body weight gain at 1980 mg/kg, ip after 3 days (reference value: 20%); type: organism-based; set-up: dose 1980 mg/kg, route intraperitoneal; conditions: in vivo, 72 h
Bacillus subtilis = experiment: Mutagenicity in repair-deficient Bacillus subtilis assessed as growth inhibition at 0.1 M; type: toxicity, organism-based; conditions: in vivo
Method in brief: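 Repair-deficient tester strains exposed to test compound at 0.10 M, with chloroacetaldehyde (0.10 M) as mutagen reference; growth inhibition scored.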

SMILES: O=C(O)C(Br)Cc1cnc[nH]1 (racemic)
- I50 (Rana catesbeiana): inactive

SMILES: Br.O=C(O)C(S)Cc1cnc[nH]1 (racemic)
- Activity (Mus musculus [6]): 23%
- IC50 [1]: 3.8 mM
- half-life at 140 µM [7]: 8.7 h
- Activity (Mus musculus [8]): 22%
- Activity (Mus musculus [9]): 18%
- half-life at 250 µM [10]: 12.7 h
- Activity (Mus musculus [11]): Non-toxic
- Activity (Mus musculus [12]): 18%
- Activity (Bacillus subtilis): Non-toxic

Continued, values first:

- IC50 [1]: ≥ 100 mM
- half-life at 280 µM [2]: 12.8 h
- half-life at 270 µM [3]: 10.9 h
SMILES: CC(=O)N[C@@H](CS)C(=O)O [ACETYLCYSTEINE]

- half-life at 160 µM [4]: 5.3 h
- IC50 [1]: 8.7 mM
- half-life at 240 µM [5]: 6.4 h
SMILES: N[C@@H](CS)C(=O)O [CYSTEINE]

- IC50 [1]: ≥ 100 mM
SMILES: N[C@@H](Cc1c[nH]cn1)C(=O)O [HISTIDINE]
